Assay results from ChEMBL document CHEMBL3297682, “Synthesis and anticancer activity of γ-(triazolyl ethylidene)butenolides and polyfunctional pyrrolinones” (Eur J Med Chem, 2014).
The source made the active and inactive calls. The rule behind the calls is not given here.

Assays:
MCF7 [1] = test: Antiproliferative activity against human MCF7 cells after 24 hrs by MTT assay; type: functional, cell-based; conditions: MCF7, 24 h
Outline: (§1)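 1×10^4 cells/well seeded in DMEM with 10% FBS and antibiotic-antimycotic, grown 24 h at 37 °C under 5% CO2. Compounds diluted in phenol red-free DMEM with 2% FBS and given for 24 h, with vehicle control. MTT (5 mg/mL, 20 µL) added for 3 h. Formazan dissolved in DMSO, absorbance read at 570 nm. IC50 is the concentration giving 50% growth inhibition.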

MDA-MB-231 [2] = test: Antiproliferative activity against human MDA-MB-231 cells after 24 hrs by MTT assay; type: functional, cell-based; conditions: MDA-MB-231, 24 h; outline: as §1
PC-3 [3] = test: Antiproliferative activity against human PC3 cells after 24 hrs by MTT assay; type: functional, cell-based; conditions: PC-3, 24 h; outline: as §1
HCT-116 [4] = test: Antiproliferative activity against human HCT116 cells after 24 hrs by MTT assay; type: functional, cell-based; conditions: HCT-116, 24 h; outline: as §1
U-937 [5] = test: Antiproliferative activity against human U937 cells after 24 hrs by MTT assay; type: functional, cell-based; conditions: U-937, 24 h; outline: as §1
HEK293 = test: Cytotoxicity against human HEK293 cells after 24 hrs by MTT assay; type: cell-based; conditions: HEK293, 24 h; outline: as §1
MDA-MB-231 [6] = test: Induction of reactive oxygen species production in human MDA-MB-231 cells after 24 hrs by DCFH-DA dye based flow cytometry; type: functional, cell-based
Outline: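 MDA-MB-231 cells (1×10^6) seeded 24 h in six-well plates, then treated 24 h. Cells harvested, washed in PBS and fixed in absolute methanol. Cells resuspended in PBS with 15 µg/mL DCFH-DA for 30 min in the dark, then pelleted, taken up in PBS, and fluorescence read by flow cytometry.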

MDA-MB-231 [7] = test: Induction of cell cycle arrest in human MDA-MB-231 cells assessed as accumulation at subG1 phase at IC50 concentration measured after 24 hrs by propidium iodide staining based flow cytometry; type: functional
Outline: (§2)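 1×10^6 cells seeded in six-well plates and treated 24 h. Floating and trypsinized adherent cells pooled and fixed in 70% ethanol. Cells washed in PBS, then stained 30 min at room temperature in the dark with 30 µg/mL propidium iodide in PBS containing RNase A. DNA content measured by flow cytometry.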

MCF7 [8] = test: Induction of cell cycle arrest in human MCF7 cells assessed as accumulation at subG1 phase at IC50 concentration measured after 24 hrs by propidium iodide staining based flow cytometry; type: functional; outline: as §2
PC-3 [9] = test: Induction of cell cycle arrest in human PC3 cells assessed as accumulation at subG1 phase at IC50 concentration measured after 24 hrs by propidium iodide staining based flow cytometry; type: functional; outline: as §2
U-937 [10] = test: Induction of cell cycle arrest in human U937 cells assessed as accumulation at subG1 phase at IC50 concentration measured after 24 hrs by propidium iodide staining based flow cytometry; type: functional; outline: as §2
HCT-116 [11] = test: Induction of cell cycle arrest in human HCT116 cells assessed as accumulation at subG1 phase at IC50 concentration measured after 24 hrs by propidium iodide staining based flow cytometry; type: functional; outline: as §2

Row | Compound | IC50 (MCF7 [1]) | IC50 (MDA-MB-231 [2]) | IC50 (PC-3 [3]) | IC50 (HCT-116 [4]) | IC50 (U-937 [5]) | IC50 (HEK293) | Activity (MDA-MB-231 [6]) | Activity (MDA-MB-231 [7]) | Activity (MCF7 [8]) | Activity (PC-3 [9]) | Activity (U-937 [10]) | Activity (HCT-116 [11])
1 | O=C1NC(O)(CCn2cc(C3=CCCCC3)nn2)C(OCc2ccccc2)=C1OCc1ccccc1 (centres undefined) | > 100 µM | 13.1 µM | 67.2 µM | > 100 µM | > 100 µM | 70 µM | Active |  |  |  |  | 
2 | CC(C)(C)c1ccc(-c2cn(C/C=C3\OC(=O)C(OCc4ccccc4)=C3OCc3ccccc3)nn2)cc1 | > 100 µM | 51.2 µM | > 100 µM | > 100 µM | > 100 µM | > 100 µM |  |  |  |  |  | 
3 | COC1=C(OC)/C(=C/Cn2cc(-c3ccc(C(C)(C)C)cc3)nn2)OC1=O | > 100 µM | > 100 µM | > 100 µM | > 100 µM | 30 µM | > 100 µM |  |  |  |  |  | 
4 | COC1=C(OC)/C(=C/Cn2cc(-c3ccccn3)nn2)OC1=O | > 100 µM | > 100 µM | > 100 µM | > 100 µM | > 100 µM | > 100 µM |  |  |  |  |  | 
5 | COC1=C(OC)/C(=C/Cn2cc(-c3ccccc3)nn2)OC1=O | > 100 µM | > 100 µM | > 100 µM | > 100 µM | > 100 µM | > 100 µM |  |  |  |  |  | 
6 | O=C1O/C(=C\Cn2cc(-c3ccccc3)nn2)C(OCc2ccccc2)=C1OCc1ccccc1 | > 100 µM | 44 µM | > 100 µM | > 100 µM | > 100 µM | > 100 µM |  |  |  |  |  | 
7 | CCCCc1cn(C/C=C2\OC(=O)C(OCc3ccccc3)=C2OCc2ccccc2)nn1 | > 100 µM | > 100 µM | > 100 µM | 64.3 µM | > 100 µM | > 100 µM |  |  |  |  |  | 
8 | COC1=C(OC)/C(=C/Cn2cc(Cc3ccccc3)nn2)OC1=O | > 100 µM | > 100 µM | > 100 µM | > 100 µM | > 100 µM | > 100 µM |  |  |  |  |  | 
9 | Cc1ccc(-c2cn(C/C=C3\OC(=O)C(OCc4ccccc4)=C3OCc3ccccc3)nn2)cc1 | > 100 µM | > 100 µM | > 100 µM | > 100 µM | > 100 µM | > 100 µM |  |  |  |  |  | 
10 | CCCCCc1cn(C/C=C2\OC(=O)C(OCc3ccccc3)=C2OCc2ccccc2)nn1 | > 100 µM | > 100 µM | > 100 µM | > 100 µM | > 100 µM | > 100 µM |  |  |  |  |  | 
11 | O=C1O/C(=C\Cn2cc(-c3ccccn3)nn2)C(OCc2ccccc2)=C1OCc1ccccc1 | > 100 µM | > 100 µM | > 100 µM | > 100 µM | 70.2 µM | > 100 µM |  |  |  |  |  | 
12 | CCCCCCc1cn(C/C=C2\OC(=O)C(OC)=C2OC)nn1 | > 100 µM | 74.7 µM | > 100 µM | > 100 µM | > 100 µM | > 100 µM |  |  |  |  |  | 
13 | O=C1O/C(=C\Cn2cc(C3=CCCCC3)nn2)C(OCc2ccccc2)=C1OCc1ccccc1 | > 100 µM | > 100 µM | 55.6 µM | > 100 µM | > 100 µM | > 100 µM |  |  |  |  |  | 
14 | CCCc1cn(C/C=C2\OC(=O)C(OCc3ccccc3)=C2OCc2ccccc2)nn1 | > 100 µM | > 100 µM | > 100 µM | > 100 µM | > 100 µM | > 100 µM |  |  |  |  |  | 
15 | COC1=C(OC)/C(=C/Cn2cc(C3CC3)nn2)OC1=O | > 100 µM | > 100 µM | > 100 µM | > 100 µM | > 100 µM | > 100 µM |  |  |  |  |  | 

Second part, led by results:

Row | IC50 (MCF7 [1]) | IC50 (MDA-MB-231 [2]) | IC50 (PC-3 [3]) | IC50 (HCT-116 [4]) | IC50 (U-937 [5]) | Compound | IC50 (HEK293) | Activity (MDA-MB-231 [6]) | Activity (MDA-MB-231 [7]) | Activity (MCF7 [8]) | Activity (PC-3 [9]) | Activity (U-937 [10]) | Activity (HCT-116 [11])
16 | 35 µM | 87.5 µM | > 100 µM | > 100 µM | > 100 µM | COC1=C(OC)/C(=C/Cn2cc(CCCCO)nn2)OC1=O | > 100 µM |  |  |  |  |  | 
17 | > 100 µM | 35.5 µM | > 100 µM | > 100 µM | > 100 µM | CCCCCC(O)c1cn(C/C=C2\OC(=O)C(OC)=C2OC)nn1 (centres undefined) | 80 µM |  |  |  |  |  | 
18 | 39.2 µM | > 100 µM | > 100 µM | 51.2 µM | > 100 µM | O=C1NC(O)(CCn2cc(Cc3ccccc3)nn2)C(OCc2ccccc2)=C1OCc1ccccc1 (centres undefined) | 86 µM |  |  |  |  |  | 
19 | 66.8 µM | > 100 µM | > 100 µM | > 100 µM | 80.5 µM | CCCc1cn(C/C=C2/C(OCc3ccccc3)=C(OCc3ccccc3)C(=O)N2CCC)nn1 | 82 µM |  |  |  |  |  | 
20 | 25.1 µM | > 100 µM | 43 µM | > 100 µM | 56.5 µM | CC(C)(C)c1ccc(-c2cn(CCC3(O)NC(=O)C(OCc4ccccc4)=C3OCc3ccccc3)nn2)cc1 (centres undefined) | > 100 µM |  |  |  |  |  | 
21 | > 100 µM | > 100 µM | 35 µM | > 100 µM | > 100 µM | CCCc1cn(CCC2(O)C(OCc3ccccc3)=C(OCc3ccccc3)C(=O)N2CCC)nn1 (centres undefined) | 90 µM |  |  |  |  |  | 
22 | > 100 µM | > 100 µM | > 100 µM | > 100 µM | > 100 µM | O=C1O/C(=C\Cn2cc(C3CC3)nn2)C(OCc2ccccc2)=C1OCc1ccccc1 | > 100 µM |  |  |  |  |  | 
23 | 40 µM | 29.2 µM | 71.3 µM | 83.1 µM | > 100 µM | O=C1O/C(=C\Cn2cc(Cc3ccccc3)nn2)C(OCc2ccccc2)=C1OCc1ccccc1 | 70 µM | Active |  |  |  |  | 
24 | 35 µM | > 100 µM | > 100 µM | > 100 µM | > 100 µM | COC1=C(OC)/C(=C/Cn2cc(CO)nn2)OC1=O | > 100 µM |  |  |  |  |  | 
25 | 22.6 µM | 18.3 µM | 35.3 µM | 46.3 µM | 20.3 µM | COC1=C(OC)C(O)(CCn2cc(-c3ccccc3)nn2)NC1=O (centres undefined) | 62 µM | Active | Active | Active | Active | Active | Active
26 | 53.6 µM | > 100 µM | > 100 µM | > 100 µM | > 100 µM | O=C1O/C(=C\Cn2cc(CCCCO)nn2)C(OCc2ccccc2)=C1OCc1ccccc1 | > 100 µM |  |  |  |  |  | 
27 | 24.3 µM | > 100 µM | 80.3 µM | > 100 µM | 84.2 µM | CCCCCCCCN1C(=O)C(OCc2ccccc2)=C(OCc2ccccc2)C1(O)CCn1cc(-c2ccccn2)nn1 (centres undefined) | > 100 µM |  |  |  |  |  | 
28 | 46.2 µM | > 100 µM | > 100 µM | > 100 µM | 90.2 µM | CCCCCCCCN1C(=O)C(OCc2ccccc2)=C(OCc2ccccc2)/C1=C/Cn1cc(-c2ccccn2)nn1 | 83 µM |  |  |  |  |  | 
29 | 20.5 µM | 21.1 µM | > 100 µM | 53.4 µM | 21.5 µM | O=C1NC(O)(CCn2cc(-c3ccccc3)nn2)C(OCc2ccccc2)=C1OCc1ccccc1 (centres undefined) | > 100 µM | Active | Active | Active | Active | Active | Active
30 | 6 µM | 14 µM | 7 µM |  |  | CC/C(=C(\c1ccccc1)c1ccc(OCCN(C)C)cc1)c1ccccc1 [TAMOXIFEN] | 50 µM |  |  |  |  |  | 
31 | 32 µM | > 100 µM | 65.5 µM | > 100 µM | 60.2 µM | CC(C)(C)c1ccc(-c2cn(CCC3(O)C(OCc4ccccc4)=C(OCc4ccccc4)C(=O)N3CCc3ccccc3)nn2)cc1 (centres undefined) | 71 µM |  |  |  |  |  | 
32 | 24 µM | 82.2 µM | 84.2 µM | 74.3 µM | 54 µM | Cc1ccc(-c2cn(CCC3(O)NC(=O)C(OCc4ccccc4)=C3OCc3ccccc3)nn2)cc1 (centres undefined) | 45 µM |  |  |  |  |  | 
